Screening results (PubChem BioAssay)
This is a sample that favours compounds with a hit; in the whole collection about 0.58% have one here.
OXTR agonist – human OXTR agonists, primary screen, fluorescence, CHO-OTR cells, Fluo-8 calcium. Fluo-8 calcium fluorescence; normalized: DMSO 0%, oxytocin 100%. activation, % at 3 µM. actives 0.32% (n = 320,000). AID 2435, 2010;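 active means activation above the mean of all tested compounds plus 3 SD, cutoff set per screening run, cut at about 20% in these data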;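 further: peak over basal fluorescence ratio from a 100 s FLIPR kinetic read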
OXTR potentiator – human OXTR potentiators, primary screen, fluorescence, CHO-OTR cells, Fluo-8 calcium; Oxytocin receptor (Homo sapiens), P30559; Fluo-8 calcium fluorescence, potentiator mode; 0% = oxytocin EC15, 100% = EC100; activation, % at 3 µM; actives 0.061% (n = 320,000); AID 2445, 2010;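 active means activation above that plate's cutoff, the mean activation of tested compounds plus 3 SD, cut at about 6.6% in these data, passing the limit was not always enough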;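 further: 100% uses oxytocin at 75 nM as the full agonist control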
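Assay system: CHO-OTR cells, human receptor / Also added: oxytocin at about EC15, sub-maximal agonist stimulus / Dosing: single dose, 3.0 µM nominal final compound concentration / Incubation: 6 min pre-incubation, 100 s read / Technique: Fluo-8 calcium dye fluorescence / Read-out: % activation vs EC15 and EC100 oxytocin / Benchmarks: EC15 oxytocin low, 75 nM oxytocin high / Replicates: singlicate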
TRPML3 ag – human TRPML3 channel agonists, primary screen, cell-based, HEK293 TRPML3-YFP, Fluo-8 calcium fluorescence, 3 µM; AID 1448, 2008; actives 0.29% (n = 220,000); Mucolipin-3 (Homo sapiens), Q8TDD5; activation, % at 3 µM; 100% = the carbachol control signal;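 active means activation above its plate's cutoff, the mean activation of the plate's test wells plus 3 SD, cut at about 12% in these data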;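 further: 0% = DMSO only wells and 100% = carbachol wells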
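system = HEK293 cells stably carrying human TRPML3-YFP | doses = one concentration, 3 µM nominal, 0.3% DMSO | timing = dye loading 1 h 37 °C then 30 min ambient, 125 s read | detection = Fluo-8 calcium dye fluorescence, ex 470-495, em 515-575 nm | benchmarks = high control carbachol 87 µM, low control DMSO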
V1R ag counter – agonists of human V1a receptor, primary screen, counter-screen for OXTR agonist project, fluorescence, CHO-V1R cells. Vasopressin V1a receptor (Homo sapiens), P37288. Fluo-8 calcium fluorescence, agonist mode; 0% DMSO, 100% 3 nM vasopressin. activation, % at 3 µM. actives 0.25% (n = 320,000). AID 2797, 2010;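 active means activation above the mean activation of all tested compounds plus 3 SD, per screening run, cut at about 20% in these data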;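 further: signal is peak over basal fluorescence ratio across a 100 second FLIPR read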
Target sequence (P37288 whole entry, looked up): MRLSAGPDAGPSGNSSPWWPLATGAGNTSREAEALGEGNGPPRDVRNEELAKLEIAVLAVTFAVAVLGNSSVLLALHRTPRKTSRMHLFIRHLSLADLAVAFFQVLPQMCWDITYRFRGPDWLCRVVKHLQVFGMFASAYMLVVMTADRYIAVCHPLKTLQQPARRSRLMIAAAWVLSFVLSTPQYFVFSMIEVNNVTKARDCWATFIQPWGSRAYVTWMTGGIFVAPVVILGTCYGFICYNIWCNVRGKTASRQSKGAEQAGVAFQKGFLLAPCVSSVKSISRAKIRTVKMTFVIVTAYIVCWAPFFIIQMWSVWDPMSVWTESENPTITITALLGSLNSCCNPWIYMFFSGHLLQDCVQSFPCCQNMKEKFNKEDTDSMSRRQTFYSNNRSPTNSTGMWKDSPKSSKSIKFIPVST
TRPN1 ag – zebrafish TRPN1 channel agonists, primary screen, cell-based, HEK293, calcium fluorescence; transient receptor potential cation channel N1 (TRPN1/NompC), Danio rerio; HEK293 zebrafish TRPN1-YFP, Fluo-8 calcium fluorescence; 100% = response to 87 µM carbachol; activation, % at 3 µM; actives 0.18% (n = 220,000); AID 1424, 2008;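 active means activation above its plate's cutoff, the mean activation of test wells on that plate plus 3 SD, cut at about 19% in these data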;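 further: 0% = DMSO alone and 100% = 87 µM carbachol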
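Control set: carbachol 87 µM as high control, DMSO as low control; system: HEK293 stable line with zebrafish TRPN1-YFP; read-out: % activation versus carbachol response; detection: intracellular calcium fluorescence with Fluo-8; doses: single test compound dose, 3 µM nominal, 0.3% DMSO; schedule: dye 1 h 37 °C plus 30 min RT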
Starred values were filed as active, the others as inactive; · = not tested or not shown.

SMILES	OXTR agonist	OXTR potentiator	TRPML3 ag	V1R ag counter	TRPN1 ag
CC(C)Cn1nc(C(=O)Nc2cccc(C(=O)NC3CC3)c2)c2ccccc2c1=O	-1.0	1.0	·	-0.3	·
CCOc1ccc(NS(=O)(=O)c2ccc(C(=O)NCC(c3ccco3)N(C)C)cc2)cc1 (stereo unspecified)	26.1*	-16.8	·	22.6*	·
COc1cccc(-c2csc3ncnc(Sc4nnnn4C)c23)c1	-1.0	-1.8	·	-0.9	·
Cn1c(CN2CCCCC2)nc2cc(NS(=O)(=O)c3ccc(Cl)cc3)ccc21	33.6*	-12.3	3.5	31.9*	2.6
O=C(C[C@H]1C/C=C\CC[C@H](Cc2ccc(F)cc2)C(=O)O[C@@H](c2ccccc2)CNC1=O)N[C@@H](CO)Cc1ccccc1	3.1	-2.6	·	2.4	·
COC(=O)C1=NN(C(=O)c2cccc(Br)c2)C(O)(c2ccc(Cl)cc2)C1 (stereo unspecified)	8.8	-13.6	3.1	9.6	20.7*
CCn1cc(C(=O)NCCCN2CCN(C)CC2)c(=O)c2cc(S(=O)(=O)N3CCc4ccccc4C3)ccc21	-0.3	-5.1	-0.1	1.4	-0.7
CC(C)(C)c1cc(CCC(=O)NNC(=S)NC(=O)c2ccccc2)cc(C(C)(C)C)c1O	57.7*	-19.2	0.5	30.7*	0.4
COc1cccc(NC(=S)NC(=O)Cc2ccc(Cl)cc2)c1	24.5*	-19.2	·	30.9*	·
COc1cccc2c1C(=O)c1c(O)c3c(c(O)c1C2=O)C[C@@](O)(C(=O)CO)C[C@@H]3O[C@H]1C[C@H](N)[C@H](O)[C@H](C)O1	24.6*	-9.9	11.3	22.9*	27.1*
Cc1cc(C)c(O)c(NC(=S)NC(=O)Cc2ccccc2)c1	31.1*	-19.8	·	28.6*	·
CCCCNC(=O)CCn1c(=O)c2ccccc2n(Cc2ccc(Cl)cc2)c1=O	-0.5	15.2*	1.1	1.5	1.0
COc1ccc(N/N=C(\C#N)C(=N)SCc2ccccc2)cc1	·	·	15.3*	·	19.2*
C=CCn1c(SC(C)CC)nc(O)cc1=O (stereo unspecified)	45.8*	-31.7	3.4	30.3*	1.8
CCOc1ccc(-c2c(C(=O)N/N=C/c3ccc(C)o3)nnn2-c2nonc2N)cc1	1.9	-19.4	·	1.2	·
CCOc1ccc(S(=O)(=O)N(C)C2CCCCC2)cc1	-0.5	-14.1	·	-1.3	·
Cc1cccc(C(=O)NNC(=S)NC(=O)c2ccccc2)c1	82.9*	-21.9	·	107.7*	·
CC(=O)c1cccc(NC(=O)C2C3C=CC(C3=C(c3ccccc3)c3ccccc3)C2C(=O)O)c1 (stereo unspecified)	-1.4	-3.9	0.8	-0.5	-0.1
CCOC(=O)C1=NN(C(=O)c2cccc(Br)c2)C(O)(C(C)(C)C)C1 (stereo unspecified)	20.4*	-15.0	2.0	12.4	17.8
O=C(c1ccc([N+](=O)[O-])cc1)N(Cc1ccc(Cl)cc1)N1C(=O)CCCC1=O	-1.0	-1.6	86.8*	0.4	27.3*
O=C(COc1cc(F)ccc1[N+](=O)[O-])Nc1cccc(S(=O)(=O)NC2=NCCC2)c1	3.9	-8.5	·	7.0	·
COc1ccccc1CCNC(=O)CSc1ccc(-c2cccs2)nn1	-0.3	1.3	20.1*	-0.7	32.7*
N=c1c2ccccc2nnn1-c1ccc(C(F)(F)F)cc1	-0.9	-4.6	0.4	0.6	1.7
C=CCn1c(SCC(=O)C23CC4CC(CC(C4)C2)C3)nc(O)cc1=O	-0.4	-8.1	0.7	0.3	-0.3
O=S(=O)(NCCS(=O)(=O)N1CCN(c2ccccc2)CC1)c1ccccc1	5.9	-12.5	·	6.7	·
SMILES	OXTR agonist	OXTR potentiator	TRPML3 ag	V1R ag counter	TRPN1 ag
O=C(O)c1sccc1SCc1ccc(Cl)c(Cl)c1	19.4	-21.8	0.1	22.2*	0.1
O=C1/C(=C/c2ccc(O)c(O)c2)SC(=S)N1Nc1ccccc1	·	·	6.9	·	17.1
CC(Oc1ccc(Br)cc1)C(=O)Nc1ccc(S(=O)(=O)N(C)C2CCN(C)CC2)cc1 (stereo unspecified)	63.9*	-21.7	·	47.4*	·
C=CCN(CC=C)S(=O)(=O)c1ccc2nc(NC(=O)C(C)C)sc2c1	29.4*	-20.2	1.3	22.1*	1.6
O=C(Nc1ccccc1Cc1ccccc1)c1ccccc1NS(=O)(=O)c1ccc(Cl)s1	13.7	-13.5	5.1	11.0	18.9*
CCCCOc1ccc(-c2nnn(CC(=O)Nc3ncc(CC(=O)OCC)s3)n2)cc1	32.9*	-18.6	0.5	26.9*	1.7
COC(CNC(=O)c1cn(C)c2ccc(S(=O)(=O)N3CCOCC3)cc2c1=O)OC	-0.3	-5.9	·	-0.3	·
CC(N)=Nc1ccc([N+](=O)[O-])cc1	0.5	-4.4	0.2	-0.4	0.7
O=C(CSc1ccccn1)Nc1nonc1[N+](=O)[O-]	0.8	-5.2	·	1.9	·
CCOc1ccc(NS(=O)(=O)c2ccc(C(=O)NCC(C)(C)N3CCOCC3)cc2)cc1	7.3	-4.2	·	8.1	·
CN1C(=O)c2cccc3c(N(C)C)ccc(c23)C1=O	22.7*	-19.8	·	23.2*	·
Cc1ccc(SCC(=O)OCC(=O)N(C)CC(=O)Nc2ccc(F)cc2)cc1C	23.7*	-15.7	·	23.0*	·
O=C(COc1ccc(/C=N/NC(=O)c2ccccc2)cc1)Nc1ccc([N+](=O)[O-])cc1	-0.3	-7.5	-0.1	-0.2	3.7
CCc1ccc(OCCNc2cc(N3CCNC(C)C3)ccc2[N+](=O)[O-])cc1 (stereo unspecified)	18.4	-6.7	·	11.0	·
COC(=O)c1cccc(NC(=O)Nc2ccc(Cl)cc2)c1	13.8	-19.5	7.2	14.4	20.6*
C[C@@H]1CN([C@H](C)CO)C(=O)c2cc(NC(=O)Nc3ccc(C(F)(F)F)cc3)ccc2O[C@H]1CN(C)S(=O)(=O)c1cccs1	2.2	-5.9	·	2.0	·
Cc1cc(C)c2c(=O)n(CC(=O)Nc3ccc(Cl)cc3)sc2n1	32.2*	-10.9	5.4	30.3*	11.0
O=C1NC(=S)S/C1=C\C=C\c1ccc([N+](=O)[O-])o1	·	·	11.0	·	20.9*
O=C(Nc1ccccc1C(=O)Nc1nnc(C(F)(F)F)s1)c1ccccc1Cl	9.9	-14.3	13.2*	11.7	23.0*
Cc1cccc(Cc2cnc(N3C(=N)SC(C)C3=O)s2)c1 (stereo unspecified)	-0.6	-5.6	1.9	0.1	1.2
O=C(CSC1CC(=O)N(c2ccc(C(=O)O)cc2)C1=O)Nc1ccc(Cl)cc1 (stereo unspecified)	1.2	-4.7	1.1	2.9	-0.2
Cc1cccc(C(=O)NNC(=S)NC(=O)c2cccs2)c1	64.9*	-18.7	·	63.1*	·
CCn1nnc2cc(C(=O)Nc3cccc(S(=O)(=O)N(C)C)c3)ccc21	2.4	-1.9	·	1.4	·
